In general, Inhibition refers to the drop in the measured response relative to a control, in per cent.

Consider 20 compounds from ChEMBL document CHEMBL1132304, “Characterization of "mini-nucleotides" as P2X receptor agonists in rat cardiomyocyte cultures. An integrated synthetic, biochemical, and theoretical study” (1999).

Assay [1] is filed under the species Rattus norvegicus. Description: In vitro effect on intracellular ca++ elevation was determined in comparison to the ATP at 10 uM on rat cardiomyocytes; Ca++ elevation; Not avtive. The class given is functional. The procedure, abridged: (§1)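 Cultured neonatal rat cardiomyocytes (3-5 days in vitro) on coverglasses were loaded with indo-1, and [Ca²⁺]i was estimated by the 405/495 nm emission ratio method under UV epifluorescence. Ligand was added at 100 µM, with ATP 10 µM as reference. The read-out was [Ca²⁺]i elevation in nM above the 100 nM basal level, from 2-3 experiments.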

Assay [2] is filed under the species Rattus norvegicus. Description: Compound was evaluated 1 min after drug application on rat cardiomyocytes. The class given is functional. Also noted: concentration or dose not given beside the values. The procedure, abridged: (§2)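 Neonatal rat cardiomyocyte cultures (3-5 days in vitro, spontaneously contracting monolayers on collagen/gelatin-coated coverglasses) exposed to ligand at 100 µM. Contraction rate was recorded by video motion detector under phase-contrast microscopy at 37 °C in 95% air/5% CO₂, 1 min after drug application. The read-out was % reduction of heart rate from representative experiments.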

For assay [3], the species on record is Rattus norvegicus. Put plainly: Inhibition of Ca++ elevation was determined in PPADS treated cardiac cells in rat; Complete inhibition. The class given is functional, cell-based.
For assay [4], the species on record is Rattus norvegicus. Put plainly: In vitro effect on intracellular ca++ elevation in comparison to the ATP at 10 uM on rat cardiomyocytes. The class given is functional. The gist of the method: as §1
The species named for assay [5] is Rattus norvegicus. Put plainly: Inhibition of Ca++ elevation was determined in CPX treated cardiac cells in rat; No inhibition. It is filed as functional, cell-based.
The species named for assay [6] is Rattus norvegicus. Put plainly: In vitro effect on intracellular ca++ elevation was determined in comparison to the ATP at 10 uM on rat cardiomyocytes; Ca++ elevation. The class given is functional. The procedure, abridged: as §1
Assay [7] is filed under the species Rattus norvegicus. Description: Inhibition of Ca++ elevation was determined in CPX treated cardiac cells in rat; Complete inhibition; Complete inhibition. It is filed as functional, cell-based.
The species entered for assay [8] is Rattus norvegicus. Description: In vitro effect on intracellular ca++ elevation was determined in comparison to the ATP at 10 uM on rat cardiomyocytes; Ca++ elevation; Not active. It is filed as functional. The gist of the method: as §1
The species named for assay [9] is Rattus norvegicus. Description: In vitro effect on intracellular ca++ elevation was determined in comparison to the ATP at 10 uM on rat cardiomyocytes; Not active. The class given is functional. The procedure, abridged: as §1
The species entered for assay [10] is Rattus norvegicus. Put plainly: Inhibition of Ca++ elevation was determined in PPADS treated cardiac cells in rat. It is filed as functional. The gist of the method:
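Neonatal rat cardiomyocyte cultures. Cells were incubated 5 min with 100 µM PPADS (P2-R antagonist) before the agonist was added at 100 µM (ATP at 10 µM). Intracellular Ca²⁺ was measured by the indo-1 405/495 nm emission ratio (Grynkiewicz ratio method). Scored as complete inhibition (+), no inhibition (−), or partial.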

The species entered for assay [11] is Rattus norvegicus. Put plainly: Compound was evaluated 1 min after drug application on rat cardiomyocytes; Not active. It is filed as functional. The gist of the method: as §2
The species named for assay [12] is Rattus norvegicus. Description: Inhibition of Ca++ elevation was determined in CPX treated cardiac cells in rat; Complete inhibition. The class given is functional, cell-based.
For assay [13], the species on record is Rattus norvegicus. Put plainly: Inhibition of Ca++ elevation was determined in PPADS treated cardiac cells in rat; No inhibition. It is filed as functional, cell-based.

SMILES strings stand for the structures. Active and inactive are the calls of the source. The rule behind the calls is not given here.

In the case of `Cn1c(=O)c2c(ncn2CCCOP(=O)(O)O)n(C)c1=O`, the “Ca2+ elevation” value in the assay listed under Rattus norvegicus [1] was “inactive”.

Regarding `Cn1c(=O)c2c(ncn2CCOP(=O)(O)OP(=O)(O)OP(=O)(O)O)n(C)c1=O`, the “Reduction of heart rate” value in the assay listed under Rattus norvegicus [2] stood at 64%. Moreover, the inhibition result in the assay filed under Rattus norvegicus [3] is recorded as “Total inhibition”. Besides, the “Ca2+ elevation” value in the assay listed under Rattus norvegicus [4] came to 87 nM. Moreover, the inhibition result in the assay filed under Rattus norvegicus [5] is “inactive”.

On to `Cn1c(Br)nc2c1c(=O)n(CCOP(=O)(O)OP(=O)(O)OP(=O)(O)O)c(=O)n2C`, for which the “Reduction of heart rate” value in the assay listed under Rattus norvegicus [2] was determined as 50%. Further, the “Ca2+ elevation” value in the assay listed under Rattus norvegicus [6] is listed as 94 nM. The inhibition result in the assay listed under Rattus norvegicus [3] was “Total inhibition”.

As for `Cn1cnc2c1c(=O)n(CCCOP(=O)(O)O)c(=O)n2C`, the “Ca2+ elevation” value in the assay filed under Rattus norvegicus [1] is “inactive”.

With `Cn1cnc2c1c(=O)n(CCOP(=O)(O)O)c(=O)n2C.N.N`, the “Reduction of heart rate” value in the assay filed under Rattus norvegicus [2] came out at 10%. In addition, the inhibition result in the assay filed under Rattus norvegicus [7] and in the assay listed under Rattus norvegicus [3] was “Total inhibition” in each case. For the same compound, the “Ca2+ elevation” value in the assay filed under Rattus norvegicus [6] was 61 nM.

For the compound `Cn1c(=O)c2c(nc(Cl)n2CCOP(=O)(O)OP(=O)(O)OP(=O)(O)O)n(C)c1=O`, in the assay filed under Rattus norvegicus [2], the “Reduction of heart rate” value is 28%. In addition, the “Ca2+ elevation” value in the assay filed under Rattus norvegicus [6] stood at 29 nM. Also, the inhibition entry in the assay listed under Rattus norvegicus [3] is listed as “Total inhibition”. Besides, the inhibition result in the assay filed under Rattus norvegicus [5] is “inactive”.

For the compound `Cn1c(=O)c2c(ncn2CCCOP(=O)(O)OP(=O)(O)OP(=O)(O)O)n(C)c1=O`, the “Ca2+ elevation” value in the assay listed under Rattus norvegicus [8] is “inactive”.

For `Cn1c(=O)c2c(nc(Sc3ccccc3)n2CCOP(=O)(O)OP(=O)(O)OP(=O)(O)O)n(C)c1=O`, in the assay filed under Rattus norvegicus [9], the “Ca2+ elevation” value is “inactive”.

As for `CCOc1nc2c(c(=O)n(C)c(=O)n2C)n1CCOP(=O)(O)OP(=O)(O)OP(=O)(O)O`, the “Ca2+ elevation” value in the assay listed under Rattus norvegicus [1] was “inactive”.

In the case of `Nc1ncnc2c1ncn2[C@@H]1O[C@H](COP(=O)(O)OP(=O)(O)OP(=O)(O)O)[C@@H](O)[C@H]1O` [ADENOSINE TRIPHOSPHATE], in the assay listed under Rattus norvegicus [10], the Inhibition is reported as 60%. Besides, the inhibition result in the assay listed under Rattus norvegicus [5] was “inactive”.

As to `Cn1c(=O)c2c(nc(Br)n2CCOP(=O)(O)OP(=O)(O)OP(=O)(O)O)n(C)c1=O`, the “Reduction of heart rate” value in the assay filed under Rattus norvegicus [2] was 32%. Moreover, the “Ca2+ elevation” value in the assay listed under Rattus norvegicus [6] was 37 nM.

In the case of `Cn1c(Br)nc2c1c(=O)n(CCOP(=O)(O)O)c(=O)n2C`, in the assay listed under Rattus norvegicus [11], the NA result is “inactive”. For the same compound, the “Ca2+ elevation” value in the assay listed under Rattus norvegicus [6] worked out at 80 nM. Besides, in the assay listed under Rattus norvegicus [3], the inhibition entry was “Total inhibition”. The inhibition result in the assay filed under Rattus norvegicus [5] was “inactive”.

With `Cn1c(=O)c2c(nc(Cl)n2CCOP(=O)(O)O)n(C)c1=O`, the “Reduction of heart rate” value in the assay filed under Rattus norvegicus [2] turned out to be 95%. Besides, in the assay filed under Rattus norvegicus [6], the “Ca2+ elevation” value was 49 nM. Moreover, the inhibition result in the assay filed under Rattus norvegicus [5] is “inactive”.

Take `Cn1c(=O)c2c(nc(Sc3ccccc3)n2CCOP(=O)(O)O)n(C)c1=O`: in the assay listed under Rattus norvegicus [9], the “Ca2+ elevation” value is “inactive”.

For the compound `Cn1c(=O)c2c(ncn2CCOP(=O)(O)O)n(C)c1=O`, the “Reduction of heart rate” value in the assay filed under Rattus norvegicus [2] was found to be 16%. In the assay listed under Rattus norvegicus [6], the “Ca2+ elevation” value was 80 nM. Besides, the inhibition result in the assay filed under Rattus norvegicus [12] and in the assay listed under Rattus norvegicus [3] was “Total inhibition” in each case.

For `CCOc1nc2c(c(=O)n(C)c(=O)n2C)n1CCOP(=O)(O)O`, in the assay listed under Rattus norvegicus [9], the “Ca2+ elevation” value is “inactive”.

For `Cn1c(=O)c2c(nc(Br)n2CCOP(=O)(O)O)n(C)c1=O`, the “Reduction of heart rate” value in the assay listed under Rattus norvegicus [2] is 17%. Also, the “Ca2+ elevation” value in the assay listed under Rattus norvegicus [6] is given as 54 nM.

Take `Cn1cnc2c1c(=O)n(CCOP(=O)(O)OP(=O)(O)OP(=O)(O)O)c(=O)n2C.N.N.N.N`: the “Reduction of heart rate” value in the assay filed under Rattus norvegicus [2] amounted to 3%. In addition, the “Ca2+ elevation” value in the assay listed under Rattus norvegicus [6] worked out at 54 nM. In addition, the inhibition result in the assay filed under Rattus norvegicus [12] is “Total inhibition”. In addition, the inhibition result in the assay listed under Rattus norvegicus [13] is “inactive”.

With `Cn1c(Sc2ccccc2)nc2c1c(=O)n(CCOP(=O)(O)O)c(=O)n2C`, the “Ca2+ elevation” value in the assay listed under Rattus norvegicus [9] is “inactive”.

As for `Cn1cnc2c1c(=O)n(CCCOP(=O)(O)OP(=O)(O)OP(=O)(O)O)c(=O)n2C.N.N.N.N`, the “Ca2+ elevation” value in the assay filed under Rattus norvegicus [6] was found to be 60 nM.
